Columns and labels:
[1] = Intraexperimental difference between the hypoxic and aerobic cytotoxicity in mouse SCCVII tumor cells; type: functional, SCC-7
In short: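 Clonogenic SCCVII survival after 1 h drug exposure at 37 °C, either hypoxic (<200 ppm O2, 95% N2/5% CO2) or aerobic (95% air/5% CO2). Colonies of >50 cells counted after 10–14 days. HCR = aerobic C10 / hypoxic C10, with both values from the same experiment.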

SCC-7 [2] = assay: Inhibitory concentration against murine SCCVII cell line under hypoxic condition; type: functional, cell-based; conditions: Mus musculus
In short: (§1)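 SRB proliferation assay in 96-well plates. SCCVII (200 cells) or HT-29 (1000 cells) seeded in αMEM + 10% FCS with glucose (17 mM final) and 100 μM 2'-deoxycytidine, then attached for 3 h. Cells exposed for 4 h at 37 °C to 2-fold serial dilutions in triplicate, either oxic (20% O2, 5% CO2) or in an anaerobic chamber (<0.001% O2). After washing, cells grew for 5 (oxic) or 6 (anoxic) days before SRB staining. IC50 values are the mean of three independent experiments.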

[3] = Concentration required to reduce plating efficiency to 10 percent of controls, under aerobic conditions in mouse SCCVII tumor cells.; type: functional, SCC-7
In short: (§2)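 SCCVII cells plated in glass dishes (2×10^5 to 1×10^6 per dish) 1–2 days ahead. Drug freshly dissolved, given in complete medium for 1 h at 37 °C with shaking. Hypoxia (<200 ppm O2) by repeated evacuation/flushing with 95% N2 + 5% CO2; aerobic controls flushed with 95% air + 5% CO2. Cells washed, trypsinized, replated. Crystal violet stain after 10–14 days, >50-cell colonies scored. C10 is the concentration giving 10% of control plating efficiency.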

HT-29 [4] = assay: Inhibitory concentration against human adenocarcinoma HT-29 cell line under aerobic condition; type: functional, cell-based; in short: as §1
[5] = Concentration required to reduce plating efficiency to 10 percent of controls, under hypoxic conditions in mouse SCCVII tumor cells.; type: functional, SCC-7; in short: as §2
[6] = Intraexperimental ratio of hypoxic TPZ C10 to hypoxic BTO C10 in mouse SCCVII tumor cells.; type: functional, SCC-7
In short: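 Computed within each experiment from the clonogenic SCCVII assay (1 h drug exposure, hypoxia <200 ppm O2 by gas evacuation/flushing, colony counting after 10–14 days). RHT = C10 of TPZ under hypoxia divided by C10 of the analogue under hypoxia.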

HT-29 [7] = assay: Interexperimental ratio of hypoxic TPZ C10 to hypoxic BTO C10 using human adenocarcinoma HT-29 cell line; type: functional
HT-29 [8] = assay: Inhibitory concentration against human adenocarcinoma HT-29 cell line under hypoxic condition; type: functional, cell-based; in short: as §1
[9] = Interexperimental difference between the hypoxic and aerobic cytotoxicity using murine SCCVII cell line; type: functional, SCC-7
[10] = Interexperimental difference between the hypoxic and aerobic cytotoxicity using human adenocarcinoma HT-29 cell line; type: functional
SCC-7 [11] = assay: Inhibitory concentration against murine SCCVII cell line under aerobic condition; type: functional, cell-based; conditions: Mus musculus; in short: as §1
SCC-7 [12] = assay: Interexperimental ratio of hypoxic TPZ C10 to hypoxic BTO C10 using murine SCCVII cell line; type: functional, Mus musculus
[13] = Partition coefficient (logP); type: physicochemical; conditions: octanol/water
In short: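 Octanol/water partition at pH 7.4, measured by low-volume shake flask. Drug in both the octanol and buffer phases quantified by HPLC.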

| IC50 (SCC-7 [2]) | IC50 (HT-29 [4]) | IC50 (HT-29 [8]) | IC50 (SCC-7 [11]) | logP [13] | Structure (SMILES) | HCR [1] | C10 [3] | C10 [5] | RHT [6] | RHT (HT-29 [7]) | HCR [9] | HCR [10] | RHT (SCC-7 [12]) |
| --- | --- | --- | --- | --- | --- | --- | --- | --- | --- | --- | --- | --- | --- |
| 12.2 µM | 4.2 µM | 23.3 µM | 2.1 µM |  | CN(C)c1cccc2c1[n+]([O-])c(N)n[n+]2[O-] | 1.2 | 30.5 µM | 25.8 µM | 0.39 | 0.2 | 0.18 | 0.18 | 0.2 |
| 13.5 µM | 624 µM | 28.8 µM | 288 µM |  | COc1cccc2c1[n+]([O-])nc(N)[n+]2[O-] | >5.3 | >135 µM | 25.4 µM | 0.4 | 0.2 | 25.7 | 21.9 | 0.2 |
| 0.61 µM | 19.8 µM | 0.73 µM | 12.2 µM | 0.46 | Nc1n[n+]([O-])c2cc(Cl)ccc2[n+]1[O-] | 28.6 | 271 µM | 9.48 µM | 1.1 | 7.2 | 20.4 |  | 3.9 |
| 0.7 µM | 14.1 µM | 0.79 µM | 2.8 µM |  | Nc1n[n+]([O-])c2cc([N+](=O)[O-])ccc2[n+]1[O-] | 6.8 | 36.3 µM | 5.37 µM | 1.9 | 6.7 | 4.1 | 14.8 | 3.4 |
| 9.7 µM | 69.8 µM | 15.1 µM | 15.5 µM | -1.38 | CS(=O)(=O)c1cccc2c1[n+]([O-])nc(N)[n+]2[O-] | 6.7 | 338 µM | 50.8 µM | 0.2 | 0.4 | 1.6 | 4.5 | 0.2 |
| 0.92 µM | 79.1 µM | 2.1 µM | 23.9 µM | 0.81 | Nc1n[n+]([O-])c2cc(C(F)(F)F)ccc2[n+]1[O-] | 33.3 | 305 µM | 9.14 µM | 1.1 | 2.5 | 27.7 | 35.7 | 2.6 |
| 5.6 µM | 469 µM |  | 217 µM | 0.21 | Cc1ccc2c(c1)[n+]([O-])c(N)n[n+]2[O-] | 166.7 | 2901 µM | 17.4 µM | 0.58 | 0.4 | 42.6 |  | 0.4 |
| 1.2 µM | 8.7 µM | 2.1 µM | 23.7 µM |  | Nc1n[n+]([O-])c2c(F)cccc2[n+]1[O-] | 13 | 132 µM | 10.2 µM | 1 | 2.5 | 13.9 | 4.1 | 1.9 |

| Structure (SMILES) | IC50 (SCC-7 [2]) | IC50 (HT-29 [4]) | IC50 (HT-29 [8]) | IC50 (SCC-7 [11]) | logP [13] | HCR [1] | C10 [3] | C10 [5] | RHT [6] | RHT (HT-29 [7]) | HCR [9] | HCR [10] | RHT (SCC-7 [12]) |
| --- | --- | --- | --- | --- | --- | --- | --- | --- | --- | --- | --- | --- | --- |
| Nc1n[n+]([O-])c2ccc(Cl)cc2[n+]1[O-] | 0.98 µM | 41.2 µM | 1.3 µM | 21.1 µM |  | 21.6 | 140 µM | 6.47 µM | 1.6 | 4.1 | 22.5 | 33 | 2.4 |
| Nc1n[n+]([O-])c2cc(F)ccc2[n+]1[O-] | 1.1 µM | 47.8 µM | 1.87 µM | 17.6 µM |  | 70.3 | 381 µM | 5.41 µM | 1.9 | 2.8 | 19.3 | 21.7 | 2.2 |
| Nc1n[n+]([O-])c2c(Cl)cccc2[n+]1[O-] | 0.45 µM | 7.7 µM | 0.55 µM | 8.2 µM | 0.17 | 39.4 | 102 µM | 2.58 µM | 3.9 | 9.6 | 15.9 |  | 5.2 |
| Nc1n[n+]([O-])c2ccccc2[n+]1[O-] [TIRAPAZAMINE] | 2.4 µM | 196 µM | 5.3 µM | 71.7 µM | -0.34 | 258 | 2644 µM | 10.2 µM | 1 | 1 | 32.9 | 37 | 1 |

From ChEMBL document CHEMBL1145015, “Structure-activity relationships of 1,2,4-benzotriazine 1,4-dioxides as hypoxia-selective analogues of tirapazamine” (J Med Chem, 2003)
